These results are taken from ChEMBL document CHEMBL1131215, “Anhydrolide macrolides. 1. Synthesis and antibacterial activity of 2,3-anhydro-6-O-methyl 11,12-carbamate erythromycin A analogues” (1998).

Holding throughout (type): functional
One assay relates to Haemophilus influenzae. The experiment in a line: In vitro antibacterial activity against DILL strain of Haemophilus influenzae. In a few lines: (§1)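 MIC determined by standard agar dilution; values in μg/mL.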
The test system of assay [1] is Staphylococcus aureus. The experiment in a line: In vitro antibacterial activity against 6538P strain of Staphylococcus aureus. In a few lines:
as §1

Assay [2] has as its system Streptococcus pneumoniae. Put plainly: In vitro antibacterial activity against ATCC 6303 strain of Streptococcus pneumoniae. The method, boiled down:
as §1

Assay [3] deals with Mus musculus. The experiment in a line: Effective dose when administered orally in mice infected with Streptococcus pneumoniae ATCC 6303. Conditions: po. The method, boiled down:
(§2)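 Mice infected intraperitoneally with 1000 × LD₅₀ (S. aureus) or […] × LD₅₀ (S. pneumoniae). Compound given orally (po) or subcutaneously (sc) at 1 and 5 h post-infection. ED₅₀ expressed in mg/kg/day with 95% confidence interval.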

In assay [4] the test system is Staphylococcus aureus. Put plainly: In vitro antibacterial activity against A5177 strain of Staphylococcus aureus. The method, boiled down: as §1
The subject of assay [5] is Streptococcus pyogenes. The experiment in a line: In vitro antibacterial activity against 930 strain of Streptococcus pyogenes. The method, boiled down:
as §1

Assay [6] is described as follows: In vitro antibacterial activity against A-5278 strain of Staphylococcus aureus. Conditions: Staphylococcus aureus. In a few lines: as §1
The test system of assay [7] is Staphylococcus aureus. Put plainly: In vivo antibacterial activity in mice infected with Staphylococcus aureus NCTC-10649M.
Assay [8] has as its system Streptococcus pneumoniae. Put plainly: In vitro antibacterial activity against 5979 strain of Streptococcus pneumoniae. The method, boiled down: as §1
Assay [9] has as its system Streptococcus pneumoniae. Put plainly: In vivo antibacterial activity in mice infected with Streptococcus pneumoniae ATCC 6303.
In assay [10] the test system is Streptococcus pyogenes. Put plainly: In vitro antibacterial activity against PIU 2548 strain of Streptococcus pyogenes. In a few lines:
as §1

The test system of assay [11] is Mus musculus. Put plainly: Effective dose when administered orally in mice infected with Staphylococcus aureus NCTC-10649M. Conditions: po. In a few lines: as §2
Assay [12] concerns Streptococcus pneumoniae. The experiment in a line: In vitro antibacterial activity against 5649 strain of Streptococcus pneumoniae. In a few lines:
as §1

Assay [13] has as its system Mus musculus. The experiment in a line: Effective dose when administered subcutaneously in mice infected with Streptococcus pneumoniae ATCC 6303. Conditions: sc. In a few lines: as §2
Assay [14] relates to Mus musculus. The experiment in a line: Effective dose when administered subcutaneously in mice infected with Staphylococcus aureus NCTC-10649M. Conditions: sc. In a few lines:
as §2

[15] abbreviates: Streptococcus pneumoniae, ATCC 6303.

Converted amounts (≈) assume the structure as drawn.

In the case of `CC[C@H]1OC(=O)/C(C)=C/[C@H](C)[C@@H](O[C@@H]2O[C@H](C)C[C@H](N(C)C)[C@H]2O)[C@@](C)(OC)C[C@@H](C)C(=O)[C@H](C)[C@H]2N(CCc3ccc(F)cc3)C(=O)O[C@]12C`, the MIC is 16 µg/mL (≈ 22.3 µM) in the assay on Haemophilus influenzae; 0.39 µg/mL (≈ 0.542 µM) in the assay with Staphylococcus aureus [1] (Staphylococcus aureus); 0.125 µg/mL (≈ 0.174 µM) against Streptococcus pneumoniae [2] (setting [15]); 0.39 µg/mL (≈ 0.542 µM) against Staphylococcus aureus [4] (Staphylococcus aureus); 25 µg/mL (≈ 34.8 µM) in the assay on Streptococcus pyogenes [5] (Streptococcus pyogenes); 50 µg/mL (≈ 69.6 µM) in assay [6]. In addition, the MIC with Staphylococcus aureus [7] came to 0.39 µg/mL (≈ 0.542 µM); in the assay with Streptococcus pneumoniae [8], 32 µg/mL (≈ 44.5 µM); against Streptococcus pneumoniae [9] it was 0.125 µg/mL (≈ 0.174 µM); in the assay on Streptococcus pyogenes [10] (Streptococcus pyogenes) it was 0.39 µg/mL (≈ 0.542 µM); against Streptococcus pneumoniae [12] (Streptococcus pneumoniae) it was 1 µg/mL (≈ 1.39 µM). Besides, the ED50 is above 40 mg/kg/day in the assay on Mus musculus [3] and above 100 mg/kg/day in the assay on Mus musculus [11].

On to `CC[C@H]1OC(=O)/C(C)=C/[C@H](C)[C@@H](O[C@@H]2O[C@H](C)C[C@H](N(C)C)[C@H]2O)[C@@](C)(OC)C[C@@H](C)C(=O)[C@H](C)[C@H]2N(CCc3ccc(Oc4ccccc4)cc3)C(=O)O[C@]12C` (stereo in doubt; 14), for which the MIC in the assay on Staphylococcus aureus [1] is 3.1 µg/mL (≈ 3.91 µM); against Streptococcus pneumoniae [2], 1 µg/mL (≈ 1.26 µM); in the assay on Staphylococcus aureus [4], 3.1 µg/mL (≈ 3.91 µM); with Streptococcus pyogenes [5] (Streptococcus pyogenes) it was 6.2 µg/mL (≈ 7.82 µM); in [6], 25 µg/mL (≈ 31.5 µM); against Streptococcus pneumoniae [8], 8 µg/mL (≈ 10.1 µM). Moreover, the MIC turned out to be 1.56 µg/mL (≈ 1.97 µM) against Streptococcus pyogenes [10] (Streptococcus pyogenes) and 2 µg/mL (≈ 2.52 µM) in the assay with Streptococcus pneumoniae [12].

With `CC[C@H]1OC(=O)/C(C)=C/[C@H](C)[C@@H](O[C@@H]2O[C@H](C)C[C@H](N(C)C)[C@H]2O)[C@@](C)(OC)C[C@@H](C)C(=O)[C@H](C)[C@H]2N(CCc3ccc(C)cc3)C(=O)O[C@]12C`, the MIC in the assay on Haemophilus influenzae was determined as 16 µg/mL (≈ 22.4 µM); in the assay with Staphylococcus aureus [1] (Staphylococcus aureus) it was 0.39 µg/mL (≈ 0.545 µM); with Streptococcus pneumoniae [2] (setting [15]) it was 0.015 µg/mL (≈ 0.021 µM); against Staphylococcus aureus [4] (Staphylococcus aureus) it was 0.39 µg/mL (≈ 0.545 µM); against Streptococcus pyogenes [5] (Streptococcus pyogenes), 12.5 µg/mL (≈ 17.5 µM); in assay [6], 25 µg/mL (≈ 35 µM). Further, the values for the MIC against Streptococcus pneumoniae [8], against Streptococcus pyogenes [10] (Streptococcus pyogenes) and in the assay on Streptococcus pneumoniae [12] (Streptococcus pneumoniae) were 16 µg/mL (≈ 22.4 µM), 0.39 µg/mL (≈ 0.545 µM) and 0.25 µg/mL (≈ 0.35 µM), respectively.

`CC[C@H]1OC(=O)/C(C)=C/[C@H](C)[C@@H](O[C@@H]2O[C@H](C)C[C@H](N(C)C)[C@H]2O)[C@@](C)(OC)C[C@@H](C)C(=O)[C@H](C)[C@H]2N(CC/C=C\c3ccc(Cl)cc3)C(=O)O[C@]12C`: the MIC against Haemophilus influenzae came out at 32 µg/mL (≈ 42 µM); against Staphylococcus aureus [1] (Staphylococcus aureus) it was 0.39 µg/mL (≈ 0.512 µM); in the assay on Streptococcus pneumoniae [2] (setting [15]), 0.12 µg/mL (≈ 0.158 µM); against Streptococcus pyogenes [5] (Streptococcus pyogenes), 3.1 µg/mL (≈ 4.07 µM); in assay [6], 12.5 µg/mL (≈ 16.4 µM); against Streptococcus pneumoniae [8], 8 µg/mL (≈ 10.5 µM). Besides, the MIC stood at 0.2 µg/mL (≈ 0.263 µM) against Streptococcus pyogenes [10] (Streptococcus pyogenes) and 1 µg/mL (≈ 1.31 µM) in the assay with Streptococcus pneumoniae [12] (Streptococcus pneumoniae).

Consider `CC[C@H]1OC(=O)/C(C)=C/[C@H](C)[C@@H](O[C@@H]2O[C@H](C)C[C@H](N(C)C)[C@H]2O)[C@@](C)(OC)C[C@@H](C)C(=O)[C@H](C)[C@H]2N(CCCOc3ccc4ccccc4c3)C(=O)O[C@]12C`, for which the MIC against Haemophilus influenzae is 64 µg/mL (≈ 81.9 µM); with Staphylococcus aureus [1] (Staphylococcus aureus) it was 0.2 µg/mL (≈ 0.256 µM); in the assay with Streptococcus pneumoniae [2] (setting [15]) it was 0.03 µg/mL (≈ 0.0384 µM); in the assay on Staphylococcus aureus [4] (Staphylococcus aureus), 0.39 µg/mL (≈ 0.499 µM); against Streptococcus pyogenes [5] (Streptococcus pyogenes), 3.1 µg/mL (≈ 3.97 µM); in assay [6] it was 25 µg/mL (≈ 32 µM). The MIC stood at 8 µg/mL (≈ 10.2 µM) against Streptococcus pneumoniae [8], 0.39 µg/mL (≈ 0.499 µM) against Streptococcus pyogenes [10] (Streptococcus pyogenes) and 2 µg/mL (≈ 2.56 µM) against Streptococcus pneumoniae [12] (Streptococcus pneumoniae).

For the compound `CC[C@H]1OC(=O)/C(C)=C/[C@H](C)[C@@H](O[C@@H]2O[C@H](C)C[C@H](N(C)C)[C@H]2O)[C@@](C)(OC)C[C@@H](C)C2=NCCN3C(=O)O[C@@]1(C)[C@H]3[C@H]2C`, the ED50 with Mus musculus [13] is 7.5 mg/kg/day; in the assay on Mus musculus [3], 8 mg/kg/day; in the assay on Mus musculus [11], 66.1 mg/kg/day; in the assay on Mus musculus [14] it was above 40 mg/kg/day. Besides, the MIC against Haemophilus influenzae came to 16 µg/mL (≈ 25.7 µM); against Staphylococcus aureus [1] (Staphylococcus aureus), 0.78 µg/mL (≈ 1.25 µM); against Streptococcus pneumoniae [2] (setting [15]), 0.25 µg/mL (≈ 0.402 µM); in the assay on Staphylococcus aureus [4] (Staphylococcus aureus), 0.78 µg/mL (≈ 1.25 µM); against Staphylococcus aureus [7] it was 0.05 µg/mL (≈ 0.0804 µM); in the assay with Streptococcus pneumoniae [9] it was 0.25 µg/mL (≈ 0.402 µM). Also, the MIC in the assay on Streptococcus pyogenes [10] (Streptococcus pyogenes) was 0.2 µg/mL (≈ 0.322 µM); with Streptococcus pneumoniae [12] (Streptococcus pneumoniae), 1 µg/mL (≈ 1.61 µM).

As to `CC[C@H]1OC(=O)/C(C)=C/[C@H](C)[C@@H](O[C@@H]2O[C@H](C)C[C@H](N(C)C)[C@H]2O)[C@@](C)(OC)C[C@@H](C)C(=O)[C@H](C)[C@H]2N(CCCc3ccccc3)C(=O)O[C@]12C` (stereo in doubt; 10), the MIC was determined as 3.1 µg/mL (≈ 4.34 µM) in the assay on Staphylococcus aureus [1]; 1 µg/mL (≈ 1.4 µM) against Streptococcus pneumoniae [2] (setting [15]); 3.1 µg/mL (≈ 4.34 µM) against Staphylococcus aureus [4]; 25 µg/mL (≈ 35 µM) with Streptococcus pyogenes [5]; 50 µg/mL (≈ 69.9 µM) in [6]; 64 µg/mL (≈ 89.5 µM) in the assay on Streptococcus pneumoniae [8]. Also, the MIC in the assay with Streptococcus pyogenes [10] was 0.78 µg/mL (≈ 1.09 µM); against Streptococcus pneumoniae [12] (Streptococcus pneumoniae), 2 µg/mL (≈ 2.8 µM).
